Measured values: ChEMBL document CHEMBL4477254, “Synthesis and biological evaluation of some novel triazole hybrids of curcumin mimics and their selective anticancer activity against breast and prostate cancer cell lines” (Bioorg Med Chem Lett, 2016)
Each block holds one molecule with its values, some of them ahead of it. The source made the active and inactive calls. The rule behind the calls is not given here.

Experiments:
PC-3 [1] = experiment: Increase in Bax expression in human PC3 cells at 4.8 to 8.8 uM after 24 hrs by Western blot analysis; assay type: functional, cell-based
Outline: (§1)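 MCF-7 or PC-3 cells treated with compound for 24 h, harvested; PCNA, Bax and Bcl-2 protein expression checked by Western blotting.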

[2] = Intrinsic hepatic clearance in liver microsomes (unknown origin) assessed per mg of protein at 8 ug/ml in presence of NADPH by UPLC analysis; assay type: ADME, Microsome; conditions: read-out: CLH (converted)
[3] = Intrinsic clearance in liver microsomes (unknown origin) assessed per mg of protein at 8 ug/ml in presence of NADPH by UPLC analysis; assay type: ADME, Microsome
PC-3 [4] = experiment: Induction of apoptosis in human PC3 cells assessed as early apoptotic cells at 8.8 uM after 24 hrs by annexin V-FITC/propidium iodide staining based flow cytometry (reference value: 4.44%); assay type: functional
Outline: (§2)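 MCF-7 cells exposed to 3, 6 or 9 μM and PC-3 cells to 4.8 or 8.8 μM for 24 h, then harvested and dual-stained with Annexin V-FITC/PI and read by flow cytometry. Gates: live AnnexinV⁻/PI⁻, early apoptotic AnnexinV⁺/PI⁻, necrotic AnnexinV⁻/PI⁺.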

PC-3 [5] = experiment: Induction of apoptosis in human PC3 cells assessed as late apoptotic cells at 8.8 uM after 24 hrs by annexin V-FITC/propidium iodide staining based flow cytometry (reference value: 0.80%); assay type: functional; outline: as §2
PC-3 [6] = experiment: Induction of morphological changes in human PC3 cells assessed as decrease in cell number at 2.4 to 8.8 uM after 24 hrs by phase contrast microscopy; assay type: functional, cell-based
Outline: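 Cells were exposed to a range of concentrations for 24 h. Cell number and morphology, including detachment from the surface, were assessed by phase-contrast microscopy at 10X magnification.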

PC-3 [7] = experiment: Inhibition of colony formation in human PC3 cells incubated for 24 hrs measured till day 7 by crystal violet staining based assay; assay type: functional, cell-based
Outline: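 Cells were treated with a range of concentrations for 24 h. The medium was then replaced with complete medium and cells were grown for 7 days. Colonies were stained with 0.1% crystal violet.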

PC-3 [8] = experiment: Induction of apoptosis in human PC3 cells assessed as increase in early apoptotic cells after 24 hrs by annexin V-FITC/propidium iodide staining based flow cytometry; assay type: functional, cell-based; outline: as §2
MCF7 [9] = experiment: Cell cycle arrest in human MCF7 cells assessed as accumulation at G2/M phase at 6 uM after 24 hrs by propidium iodide staining based flow cytometry (reference value: 20.30%); assay type: functional
Outline: (§3)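 Cells treated 24 h with test compound, MCF-7 at various concentrations and PC-3 at various concentrations; cells harvested, stained with propidium iodide and acquired by flow cytometry for cell cycle phase distribution.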

MCF7 [10] = experiment: Induction of apoptosis in human MCF7 cells assessed as early apoptotic cells at 6 uM after 24 hrs by annexin V-FITC/propidium iodide staining based flow cytometry (reference value: 7.36%); assay type: functional
Outline: (§4)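 Apoptosis by Annexin V-FITC/PI dual staining: MCF-7 cells treated 24 h at 3, 6 and 9 µM, then harvested, stained and acquired by flow cytometry; early apoptotic = AnnexinV+/PI−, live = AnnexinV−/PI−, necrotic = AnnexinV−/PI+.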

MCF7 [11] = experiment: Induction of apoptosis in human MCF7 cells assessed as viable cells at 9 uM after 24 hrs by annexin V-FITC/propidium iodide staining based flow cytometry (reference value: 82.63%); assay type: functional; conditions: MCF7, 24 h, read-out: Activity; outline: as §2
[12] = Half life in liver microsomes (unknown origin) at 5 ug/ml in presence of NADPH by UPLC analysis; assay type: ADME, Microsome
MCF7 [13] = experiment: Cell cycle arrest in human MCF7 cells assessed as increase in cells at S phase after 24 hrs by propidium iodide staining based flow cytometry; assay type: functional; outline: as §3
MCF7 [14] = experiment: Induction of apoptosis in human MCF7 cells assessed as late apoptotic cells at 9 uM after 24 hrs by annexin V-FITC/propidium iodide staining based flow cytometry (reference value: 5.25%); assay type: functional; outline: as §4
MCF7 [15] = experiment: Increase in Bax expression in human MCF7 cells at 3 to 9 uM after 24 hrs by Western blot analysis; assay type: functional, cell-based; outline: as §1
MCF7 [16] = experiment: Cell cycle arrest in human MCF7 cells assessed as accumulation at G0/G1 phase at 3 uM after 24 hrs by propidium iodide staining based flow cytometry (reference value: 45.67%); assay type: functional; outline: as §3
MCF7 [17] = experiment: Induction of apoptosis in human MCF7 cells assessed as late apoptotic cells at 6 uM after 24 hrs by annexin V-FITC/propidium iodide staining based flow cytometry (reference value: 5.25%); assay type: functional; outline: as §4
MCF7 [18] = experiment: Cell cycle arrest in human MCF7 cells assessed as accumulation at S phase at 6 uM after 24 hrs by propidium iodide staining based flow cytometry (reference value: 34.03%); assay type: functional; outline: as §3
MCF7 [19] = experiment: Induction of apoptosis in human MCF7 cells assessed as late apoptotic cells at 3 uM after 24 hrs by annexin V-FITC/propidium iodide staining based flow cytometry (reference value: 5.25%); assay type: functional; outline: as §4
MCF7 [20] = experiment: Induction of mitochondrial membrane depolarization in human MCF7 cells at 6 uM after 24 hrs by JC-1 staining based flow cytometry (reference value: 11%); assay type: functional
[21] = Elimination rate constant in liver microsomes (unknown origin) at 5 ug/ml measured up to 60 mins by UPLC analysis; assay type: ADME, Microsome
[22] = Intrinsic clearance in liver microsomes (unknown origin) assessed per mg of protein at 5 ug/ml in presence of NADPH by UPLC analysis; assay type: ADME, Microsome
MCF7 [23] = experiment: Induction of apoptosis in human MCF7 cells assessed as increase in early apoptotic cells after 24 hrs by annexin V-FITC/propidium iodide staining based flow cytometry; assay type: functional, cell-based; outline: as §4

CLint scaled at 8 ug/ml [2]: 2630 mL/min/kg
CLint [3]: 87 µL/min/mg
SMILES: Cc1ccc(/C=C2\CN(Cc3cn(Cc4ccccc4F)nn3)C/C(=C\c3ccc(C)cc3)C2=O)cc1
Activity (PC-3 [1]): Active
Activity (PC-3 [4]): 17.54%
Activity (PC-3 [5]): 0.88%
Activity (PC-3 [6]): Active
inhibition (PC-3 [7]): Dose-dependent effect
Activity (PC-3 [8]): Dose-dependent effect

half-life at 5 ug/ml [12]: 7.52 min
k el at 1 h, 5 ug/ml [21]: 0.00147 s⁻¹
CLint [22]: 176 µL/min/mg
SMILES: O=C1/C(=C/c2ccccc2F)CN(Cc2cn(Cc3ccc(F)cc3)nn2)C/C1=C\c1ccccc1F
Activity (MCF7 [9]): 43.6%
Activity (MCF7 [10]): 30.56%
viability at 9 µM (MCF7 [11]): 40.3%
Activity (MCF7 [13]): Dose-dependent effect
Activity (MCF7 [14]): 19.59%
Activity (MCF7 [15]): Active
Activity (MCF7 [16]): 38.9%
Activity (MCF7 [17]): 15.2%
Activity (MCF7 [18]): 44.43%
Activity (MCF7 [19]): 16.3%
Activity (MCF7 [20]): 85.6%
Activity (MCF7 [23]): Dose-dependent effect
